Source: PubChem BioAssay
HTRA1 inh: HTRA1 (human) protease inhibition; 340,000 tested, 0.5% active; inhibition, % at 5.96 µM; recombinant HTRA1, FP-rhodamine activity-based probe, fluorescence polarization; AID 504803; Q92743; in the data active means inhibition above about 36%
PAFAH1B2 FP inh: inhibitors of human PAFAH1B2; 340,000 tested, 1.2% active; inhibition, % at 3.39 µM; AID 492953; recombinant PAFAH1B2, FP-rhodamine activity probe, fluorescence polarization; P68402;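 active means inhibition above the mean of all tested compounds plus 3 SD, cut at about 24% in these data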
Target sequence (P68402 whole entry, looked up): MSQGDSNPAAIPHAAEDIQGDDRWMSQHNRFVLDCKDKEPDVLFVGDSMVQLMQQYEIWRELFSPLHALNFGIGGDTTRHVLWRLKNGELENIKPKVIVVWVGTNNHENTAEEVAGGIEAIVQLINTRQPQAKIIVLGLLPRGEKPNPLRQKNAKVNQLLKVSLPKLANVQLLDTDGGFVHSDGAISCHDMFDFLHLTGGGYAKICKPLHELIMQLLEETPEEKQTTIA
PAFAH2 FP inh: inhibitors of human PAFAH2. AID 492956. recombinant PAFAH2, FP-rhodamine activity probe, fluorescence polarization. 340,000 tested, 0.99% active. inhibition, % at 3.39 µM. Q99487;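 active means inhibition above the mean over all tested compounds plus 3 SD, cut at about 30% in these data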;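 further: inhibitors block probe labeling of enzyme so polarization drops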
ABHD4 inh: ABHD4 (mouse) inhibition, primary FP screen | Q8VD66 | purified mABHD4, FP-Rh probe fluorescence polarization | inhibition, % at 8.92 µM | 370,000 tested, 0.54% active;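 active means inhibition exceeding the mean over every tested compound plus 3 SD, cut at about 30% in these data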
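Assay system: mouse ABHD4 enzyme, wild type / Also added: fluorescent activity-based probe FP-Rh / Doses: single nominal dose of 8.92 µM, 0.89% DMSO final / Timing: 45 min compound pre-incubation plus 60 min probe step, 25 °C / Signal: FP readout, ex 525 nm / em 598 nm / Control set: S159A mutant/DMSO as 100%, compound-well median as 0%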
pPAFAH inh: pPAFAH (human) enzyme inhibition. recombinant pPAFAH, FP-rhodamine probe fluorescence polarization. inhibition, % at 3.39 µM. 330,000 tested, 1.5% active. AID 463082;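 active means inhibition above the mean inhibition across the screen plus 3 SD, cut at about 25% in these data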;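 further: inhibitors block binding of the rhodamine activity-based probe so polarization drops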
Target sequence (Q13093 whole entry, looked up): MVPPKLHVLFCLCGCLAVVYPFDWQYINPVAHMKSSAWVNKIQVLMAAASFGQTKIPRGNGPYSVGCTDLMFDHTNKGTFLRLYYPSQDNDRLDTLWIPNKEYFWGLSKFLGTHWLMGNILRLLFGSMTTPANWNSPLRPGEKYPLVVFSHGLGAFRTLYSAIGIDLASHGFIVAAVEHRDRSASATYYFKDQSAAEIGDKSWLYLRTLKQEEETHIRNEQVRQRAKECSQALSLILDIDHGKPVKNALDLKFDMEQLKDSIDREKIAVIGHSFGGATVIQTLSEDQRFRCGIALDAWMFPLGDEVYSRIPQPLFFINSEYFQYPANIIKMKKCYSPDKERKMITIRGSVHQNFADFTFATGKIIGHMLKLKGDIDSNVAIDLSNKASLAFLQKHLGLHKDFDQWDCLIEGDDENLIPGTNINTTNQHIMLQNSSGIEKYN
PAFAH1B3 FP inh: blocks human PAF acetylhydrolase 1B catalytic subunit 3; Q15102; recombinant PAFAH1B3, FP-rhodamine probe, fluorescence polarization; inhibition, % at 3.39 µM; 340,000 tested, 0.28% active; AID 492972;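 active means inhibition above the screen-wide average of all tested compounds plus 3 SD, cut at about 25% in these data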
pPAFAH confirm: pPAFAH (human) inhibition, confirmed. recombinant pPAFAH, FP-Rh probe fluorescence polarization. AID 463230. shares compounds with pPAFAH inh. 2,300 tested, 72% active. inhibition, % at 3.39 µM;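 active means mean inhibition of the triplicate above the hit cutoff set for the earlier primary screen, cut at about 25% in these data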
Each line names hits and unclear results; the compound was inactive in the other large screens (follow-up assays come after a bar, where shown). Sampled rows, rich in hits. Any-hit rate of the full collection: about 2.8%.

CN(c1ccccc1)S(=O)(=O)c1cccc(C(=O)OCC(=O)NCc2ccco2)c1	none
O=C(O)c1cccc(NC(=O)c2cccc(S(=O)(=O)Nc3cccc([N+](=O)[O-])c3)c2)c1	none
CCOC(=O)N1CCN(c2cc(NCCC(=O)O)c3c4c(onc24)-c2ccccc2C3=O)CC1	HTRA1 inh 40.2, pPAFAH inh 54.9 (no result: ABHD4 inh) | pPAFAH confirm 37.3
CCOc1ccc(NC(=O)c2cc(-c3ccc(Cl)cc3)nc3ccccc23)cc1	none (no result: HTRA1 inh, PAFAH1B2 FP inh, PAFAH2 FP inh, pPAFAH inh, PAFAH1B3 FP inh)
N#Cc1ccc(NC(=O)OC2CC3CC2[C@H]2CCCCN2[C@H]3Cc2ccccc2)cc1 (stereo partly drawn)	none (no result: HTRA1 inh, PAFAH1B2 FP inh, PAFAH2 FP inh, pPAFAH inh, PAFAH1B3 FP inh)
O=C(Oc1nsnc1N1CCOCC1)N1CCCCC1	pPAFAH inh 57.1 | pPAFAH confirm 50.1
CC(=O)Nc1cccc2ncccc12	pPAFAH inh 54.9 | pPAFAH confirm inactive
COc1cc(N=Nc2cccc(S(N)(=O)=O)c2)c2ccccc2c1N	pPAFAH inh 49.5 | pPAFAH confirm 31.5
O=C(NNC(=O)c1cc2ccccc2cc1O)Nc1ccccc1F	pPAFAH inh 65.5 | pPAFAH confirm 37.4
CCOC(=O)N1CCN(C(=O)CCN2C(=O)COc3ccc(C)cc32)CC1	pPAFAH inh 77.5 | pPAFAH confirm inactive
Cc1ccc(C2C(/C=C3/SC(=S)NC3=O)=C(c3cccs3)Oc3ccccc32)cc1 (stereo not drawn)	pPAFAH inh 38.5 | pPAFAH confirm 47.5
COC(=O)[C@]12C[C@H](CC(=O)NCc3ccccc3)C(=O)N(Cc3ccc(Cl)cc3Cl)C1=C[C@H](COCc1ccccc1)O[C@@H]2C	none (no result: HTRA1 inh, PAFAH1B2 FP inh, PAFAH2 FP inh, pPAFAH inh, PAFAH1B3 FP inh)
CC(C)(C)c1ccc(C(=O)CC(=O)c2cc(Cl)ccc2O)cc1	none
O=c1oc(-c2cccs2)nc2ccc(Br)cc12	none
Cc1ccc(NC(=O)C2CCCN2S(=O)(=O)c2cccnc2)c(C)c1 (stereo not drawn)	none (no result: HTRA1 inh, PAFAH1B2 FP inh, PAFAH2 FP inh, pPAFAH inh, PAFAH1B3 FP inh)
CCOc1ccc(N2CC(C(=O)Nc3ccc(F)cc3F)CC2=O)cc1 (stereo not drawn)	pPAFAH inh 36.9 | pPAFAH confirm inactive
Cc1cc(/C=C2\SC(=S)NC2=O)c(C)n1C	pPAFAH inh 38.8 | pPAFAH confirm inactive
Cc1ccc(NC(=O)N/C=C/c2ccccc2)cc1	pPAFAH inh 39.4 | pPAFAH confirm inactive
COc1ccc(Oc2c(Cl)cnn(-c3cc(C)cc(C)c3)c2=O)cc1	none (no result: HTRA1 inh, PAFAH1B2 FP inh, PAFAH2 FP inh, pPAFAH inh, PAFAH1B3 FP inh)
CC(=NN1CCN(Cc2ccccc2Cl)CC1)c1ccc(O)cc1	none (no result: HTRA1 inh, PAFAH1B2 FP inh, PAFAH2 FP inh, pPAFAH inh, PAFAH1B3 FP inh)
CC(C)(C)OC(=O)N1c2ccccc2[C@]2(N3CCCC3)C[C@H](C(=O)O)N(C(=O)OC(C)(C)C)[C@H]12	none (no result: HTRA1 inh, PAFAH1B2 FP inh, PAFAH2 FP inh, pPAFAH inh, PAFAH1B3 FP inh)
Nc1ccc2nc(-c3cccnc3)[nH]c2c1	pPAFAH inh 39.5 | pPAFAH confirm inactive
Cc1ccc(S(=O)(=O)N2[C@@H](c3ccc(C(C)(C)C)cc3)C(C(=O)O)=CC[C@H]2c2ccc3c(c2)OCO3)cc1	PAFAH1B2 FP inh 92.3, pPAFAH inh 57.8 | pPAFAH confirm inactive
CCOc1ccc(-n2c(C)cc(/C=N/Nc3nc(C)cc(=O)[nH]3)c2C)cc1	pPAFAH inh 42.7 | pPAFAH confirm 84.9
COc1cc2c(ccc3cc(OC)c(OC)c(O)c32)cc1O	pPAFAH inh 39.5 | pPAFAH confirm inactive
CC1(C)CC(=O)C2=C(C1)c1c(ccc3ccccc13)NC2c1cc([N+](=O)[O-])cc([N+](=O)[O-])c1O (stereo not drawn)	PAFAH1B2 FP inh 28.8, PAFAH2 FP inh 34.8, pPAFAH inh 40.7 | pPAFAH confirm 79.3
Clc1ccc(-c2nnc(N3CCCC3)nn2)cc1	pPAFAH inh 49.8 | pPAFAH confirm inactive
N=C1/C(=C\c2ccc(-c3cccc(Cl)c3)o2)C(=O)N=C2SC=C(c3ccccc3)N12	pPAFAH inh 42.7 | pPAFAH confirm 39.6
COc1cc([N+](=O)[O-])cc(/C=N/NC(=O)c2cc(-c3ccccc3)nc3ccccc23)c1O	pPAFAH inh 35.9 | pPAFAH confirm 35.2
Cc1oc2c(c1C(=O)c1ccccc1)C(=O)C(=O)c1ccccc1-2	PAFAH2 FP inh 34.4, pPAFAH inh 35.6 | pPAFAH confirm 25.1
O=C(O)c1[nH]c2ccccc2c1NS(=O)(=O)Cc1ccccc1	pPAFAH inh 38.5 | pPAFAH confirm inactive
COc1cc(/C=N/NC(=S)NCCc2ccccc2)cc(OC)c1OC	none (no result: pPAFAH inh)
CC(CCN1CCC(C(O)(c2ccccc2)c2ccccc2)CC1)Oc1ccc(F)cc1 (stereo not drawn)	none (no result: HTRA1 inh, PAFAH1B2 FP inh, PAFAH2 FP inh, pPAFAH inh, PAFAH1B3 FP inh)
CSc1nc(N(C)CCO)c2sc3nc(-c4ccco4)c4c(c3c2n1)CCC4	pPAFAH inh 40.4 (no result: ABHD4 inh) | pPAFAH confirm inactive
COC(=O)c1sc2ccccc2c1NC(=O)c1ccc(S(=O)(=O)N2CC(C)CC(C)C2)cc1 (stereo not drawn)	none
CCCC(=O)OCC(=O)Nc1ccc(OC(F)F)cc1	none
CCC[C@H]1[C@@H](NC(=O)c2cccc(C)c2)CC[C@@]23CCCN2C(=O)CCC[C@@H]13	none (no result: HTRA1 inh, PAFAH1B2 FP inh, PAFAH2 FP inh, pPAFAH inh, PAFAH1B3 FP inh)
CC(=O)OCCNc1cc(SCc2ccco2)c2nonc2c1[N+](=O)[O-]	pPAFAH inh 57.8 (no result: ABHD4 inh) | pPAFAH confirm inactive
O=C(Oc1nsnc1N1CCOCC1)N1CCOCC1	PAFAH2 FP inh 30.7, pPAFAH inh 84.9 | pPAFAH confirm 89.1
O=C(CCn1nnc(-c2cccs2)n1)N1CCCC1	none (no result: HTRA1 inh, PAFAH1B2 FP inh, PAFAH2 FP inh, pPAFAH inh, PAFAH1B3 FP inh)
CCOc1c(Br)cc(C(=O)OCC(=O)N2CCc3ccccc3C2)cc1OC	none
Cc1cc([N+](=O)[O-])ccc1Nc1nc2ccccc2n2cnnc12	pPAFAH inh 37.1 | pPAFAH confirm inactive
O=C(COC(=O)c1ccc2c(c1Cl)C(=O)c1ccccc1C2=O)NC1CCCCC1	PAFAH2 FP inh 44.4, pPAFAH inh 52.8 | pPAFAH confirm 49.9
COc1ccc(CNC(=O)CN2C(=O)NC3(CCCCCC3)C2=O)cc1	pPAFAH inh 61.2 | pPAFAH confirm inactive
CCOc1ccc(Nc2nc(NCC3CCCO3)c3ccccc3n2)cc1 (stereo not drawn)	pPAFAH inh 67.5 | pPAFAH confirm 55.4
Cc1cccc(C)c1NC(=O)CSc1nnc(-c2ccco2)c(-c2ccco2)n1	HTRA1 inh 50.1, PAFAH2 FP inh 45.3, pPAFAH inh 58.5 (no result: ABHD4 inh) | pPAFAH confirm inactive
C=CCN1C(=O)[C@@H](CC(=O)NCc2ccc(OC)c(OC)c2)[C@]2(C(=O)OCC)CCCCC/C=C/12	none (no result: HTRA1 inh, PAFAH1B2 FP inh, PAFAH2 FP inh, pPAFAH inh, PAFAH1B3 FP inh)
N#C/C=C1/NC(=O)c2ccccc2S1	pPAFAH inh 56.6 | pPAFAH confirm inactive
CCN(CC)C(=O)C1c2ccccc2Oc2ccccc21	pPAFAH inh 39.4 | pPAFAH confirm inactive
CCc1ccc(NS(=O)(=O)c2ccc3c(c2)oc(=O)n3C)cc1	pPAFAH inh 58.3 | pPAFAH confirm 47.0
COc1ccc(NS(=O)(=O)c2ccc(N/N=C(\C)c3ccncc3)c([N+](=O)[O-])c2)cc1	pPAFAH inh 57.0 | pPAFAH confirm 54.6
COc1ccc(-n2ncc3c(=O)n(CC(=O)NC(C)C)cnc32)cc1	pPAFAH inh 35.6 | pPAFAH confirm inactive
O=C(COC(=O)c1ccc2c(c1Cl)C(=O)c1ccccc1C2=O)NC1CC1	PAFAH2 FP inh 34.2, pPAFAH inh 53.6 | pPAFAH confirm 43.8
O=C1/C(=C/c2ccco2)CCc2ccccc21	none
